# Results taken from ChEMBL document CHEMBL4052833, “Design, Synthesis, and Biological Activity of New N-(Phenylmethyl)-benzoxazol-2-thiones as Macrophage Migration Inhibitory Factor (MIF) Antagonists: Efficacies in Experimental Pulmonary Hypertension” (J Med Chem, 2018).
# Calls of active or inactive are those of the source. The calls are words filed in the database; no cut-off is given here.
# Tests used:
# DU-145 [1] = assay: Inhibition of cell survival in MIF dependent human DU145 cells at 100 uM after 24 hrs by MTT assay; type: functional; conditions: for inhibition at 100 µM: DU-145, 24 h
# In short: (§1)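 DU-145 (RPMI) or iPAH endothelial cells (MCDB131) grown 24 h with 10% FCS, washed, then exposed 24 h serum-free to 10, 50 or 100 µM compound. MTT 5 mg/mL added for 6 h, medium removed, DMSO added, absorbance read at 590 nm.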
# [2] = molecular target: T1, Macrophage migration inhibitory factor (Homo sapiens, UniProt P14174); assay: Inhibition of recombinant human MIF tautomerase activity using 4-HPP as substrate preincubated for 15 mins followed by substrate addition measured after 360 secs
# T1 sequence (P14174 whole entry): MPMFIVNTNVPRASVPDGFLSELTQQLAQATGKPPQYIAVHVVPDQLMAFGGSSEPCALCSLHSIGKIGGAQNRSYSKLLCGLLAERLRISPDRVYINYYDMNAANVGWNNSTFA
# In short: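 Recombinant human MIF (100 nM) preincubated 15 min with 8 inhibitor concentrations, 0–10 µM; 4-HPP substrate, pre-equilibrated overnight at 4°C in 50 mM ammonium acetate, added in 0.435 M boric acid pH 6.6 at room temperature. Absorbance increase at 305 nm followed over 0–360 s; Ki determined; at least 3 independent replicates.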
# DU-145 [3] = assay: Antiproliferative activity against human DU145 cells by BrdU-incorporation based time-resolved fluorescence analysis
# DU-145 [4] = assay: Induction of apoptosis in human DU145 cells at 100 uM by TUNEL assay; type: functional, cell-based
# Rattus norvegicus [5] = assay: Anti-hypertensive activity in MCT-induced pulmonary hypertension Wistar rat model at 30 mg/kg/day administered via oral gavage for 2 weeks starting from 2 weeks post MCT challenge; type: functional, organism-based
# In short: (§2)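 Young male Wistar rats (100 g) given single subcutaneous monocrotaline 60 mg/kg; from 2 weeks later, dosed daily by gavage for 2 weeks at 30 mg.kg.day-1 in 33% DMSO in propylene glycol:saline (68:32), or vehicle alone. Under isoflurane, jugular catheter advanced into pulmonary artery for pressure; cardiac output by thermodilution; RV hypertrophy as Fulton index.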
# DU-145 [6] = assay: Induction of apoptosis in human DU145 cells assessed as viable cells at 100 uM by Annexin V-FITC-staining based FACS analysis (reference value: 94.9%); type: functional; conditions: read-out: Activity
# Rattus norvegicus [7] = assay: Anti-hypertensive activity in MCT-induced pulmonary hypertension Wistar rat model assessed as reduction in mean pulmonary artery pressure at 30 mg/kg/day administered via oral gavage for 2 weeks starting from 2 weeks post MCT challenge measured post last dose; type: functional, organism-based; in short: as §2
# Rattus norvegicus [8] = assay: Toxicity in MCT-induced pulmonary hypertension Wistar rat model assessed as change in heart rate at 30 mg/kg/day administered via oral gavage for 2 weeks starting from 2 weeks post MCT challenge; type: organism-based; conditions: in vivo, 336 h; in short: as §2
# [9] = Aqueous solubility in pH 7.4 PBS buffer at […] after 24 hrs; type: physicochemical
# Rattus norvegicus [10] = assay: Cardioprotective activity in MCT-induced pulmonary hypertension Wistar rat model assessed as reversal of increased collagen fibers in endomysium at 30 mg/kg/day administered via oral gavage for 2 weeks starting from 2 weeks post MCT challenge measured post last dose by picrosirius red staining-based assay; type: functional, organism-based
# In short: (§3)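 Monocrotaline rat model as above (60 mg/kg s.c.; daily gavage 30 mg/kg/day for 2 weeks starting 2 weeks post-MCT, DMSO/propylene glycol/saline vehicle). Heart sections deparaffinized and stained with Picrosirius red for collagen; collagen area fraction scored in right and left ventricle myocardium against control rats.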
# DU-145 [11] = assay: Inhibition of cell survival in MIF dependent human DU145 cells after 24 hrs by MTT assay; type: functional, cell-based; conditions: DU-145, 24 h; in short: as §1
# DU-145 [12] = assay: Induction of apoptosis in human DU145 cells assessed as early apoptotic cells at 100 uM by Annexin V-FITC-staining based FACS analysis (reference value: 2.5%); type: functional
# DU-145 [13] = assay: Induction of apoptosis in human DU145 cells assessed as late apoptotic cells at 100 uM by Annexin V-FITC-staining based FACS analysis (reference value: 2.34%); type: functional
# Rattus norvegicus [14] = assay: Anti-hypertensive activity in MCT-induced pulmonary hypertension Wistar rat model assessed as reduction in right ventricular hypertrophy at 30 mg/kg/day administered via oral gavage for 2 weeks starting from 2 weeks post MCT challenge measured post last dose; type: functional, organism-based; in short: as §2
# [15] = molecular target: T2, Macrophage migration inhibitory factor (Homo sapiens) (UniProt P14174); assay: Inhibition of recombinant human MIF-induced AKT phosphorylation in idiopathic pulmonary arterial hypertension patient derived primary pulmonary endothelial cells by Western blot analysis
# T2 sequence (whole entry): T1 sequence (P14174 whole entry)
# In short: (§4)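 iPAH-derived pulmonary endothelial cells stimulated with 50 ng/mL recombinant MIF (endotoxin <0.07 EU/µg) with increasing antagonist doses; lysed and sonicated in RIPA with protease/phosphatase inhibitors, 30 µg protein immunoblotted for pAKT/AKT and pERK1/2/ERK.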
# Rattus norvegicus [16] = assay: Cardiotoxicity in MCT-induced pulmonary hypertension Wistar rat model assessed as effect on collagen area fraction in left ventricle at 30 mg/kg/day administered via oral gavage for 2 weeks starting from 2 weeks post MCT challenge measured post last dose by picrosirius red staining based assay; type: toxicity, organism-based; conditions: in vivo, 336 h; in short: as §3
# Rattus norvegicus [17] = assay: Cardiotoxicity in MCT-induced pulmonary hypertension Wistar rat model assessed as induction of cardiac fibrosis at 30 mg/kg/day administered via oral gavage for 2 weeks starting from 2 weeks post MCT challenge measured post last dose by picrosirius red staining based assay; type: toxicity, organism-based; conditions: in vivo, 336 h; in short: as §3
# DU-145 [18] = assay: Induction of apoptosis in human DU145 cells assessed as necrotic cells at 100 uM by Annexin V-FITC-staining based FACS analysis (reference value: 0.22%); type: functional
# [19] = molecular target: T2, Macrophage migration inhibitory factor (Homo sapiens); assay: Inhibition of recombinant human MIF-induced ERK phosphorylation in idiopathic pulmonary arterial hypertension patient derived primary pulmonary endothelial cells by Western blot analysis; in short: as §4
# Rattus norvegicus [20] = assay: Toxicity in MCT-induced pulmonary hypertension Wistar rat model assessed as change in systemic blood pressure at 30 mg/kg/day administered via oral gavage for 2 weeks starting from 2 weeks post MCT challenge; type: organism-based; conditions: in vivo, 336 h; in short: as §2
# [21] = Inhibition of cell survival in idiopathic pulmonary arterial hypertension patient derived primary pulmonary endothelial cells at 100 uM after 24 hrs by MTT assay; type: functional; conditions: Homo sapiens; in short: as §1
# Rattus norvegicus [22] = assay: Toxicity in MCT-induced pulmonary hypertension Wistar rat model assessed as change in body weight at 30 mg/kg/day administered via oral gavage for 2 weeks starting from 2 weeks post MCT challenge; type: organism-based; conditions: in vivo, 336 h; in short: as §2
# DU-145 [23] = assay: Induction of apoptosis in human DU145 cells assessed as increase in caspase 3/7 activity after 24 hrs by fluorescence based assay; type: functional, cell-based
# In short: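 DU-145 cells exposed to increasing doses for 24 h; caspase-3/7 activity measured by fluorogenic Apo-ONE read-out.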
compound,measurement,setting,value
S=c1oc2ccccc2n1Cc1ccccc1,inhibition,DU-145 [1],inactive
COc1ccc2oc(=S)n(Cc3cccc(O)c3)c2c1,inhibition at 100 µM,DU-145 [1],16%
Cc1ccc2oc(=O)n(Cc3ccccc3)c2c1,inhibition,DU-145 [1],inactive
Cc1cccc(Cn2c(=S)oc3ccc(C)cc32)c1,inhibition at 100 µM,DU-145 [1],32%
Cc1ccc2oc(=S)n(Cc3ccccc3C)c2c1,inhibition,DU-145 [1],inactive
Cc1ccc2oc(=S)n(Cc3cccc(F)c3)c2c1,inhibition at 100 µM,DU-145 [1],46%
Cc1cccc2oc(=S)n(Cc3ccccc3)c12,inhibition,DU-145 [1],inactive
Cc1ccc2oc(=S)n(Cc3ccc([N+](=O)[O-])cc3)c2c1,inhibition at 100 µM,DU-145 [1],13%
Cc1ccc2oc(=S)n(Cc3ccccc3)c2c1,inhibition at 100 µM,DU-145 [1],36%
same,Ki,[2],1 to 3 µM
Oc1cc(Cn2c(=S)oc3ccc(C(F)(F)F)cc32)ccc1F,Activity,DU-145 [3],Dose-dependent effect
same,Activity,DU-145 [4],Active
same,Activity,Rattus norvegicus [5],Active
same,viability at 100 µM,DU-145 [6],47.9%
same,Activity,Rattus norvegicus [7],Active
same,Activity,Rattus norvegicus [8],Non-Toxic
same,inhibition at 100 µM,DU-145 [1],84%
same,solubility at 24 h,[9],3 to 4 µM
same,Activity,Rattus norvegicus [10],Active
same,Ki,[2],0.3 to 1 µM
same,EC50,DU-145 [11],60.5 µM
same,Activity,DU-145 [12],16.7%
same,Activity,DU-145 [13],14.5%
same,Activity,Rattus norvegicus [14],Active
same,inhibition,[15],Dose-dependent effect
same,Activity,Rattus norvegicus [16],Non-Toxic
same,Activity,Rattus norvegicus [17],Non-Toxic
same,Activity,DU-145 [18],20.8%
same,inhibition,[19],Dose-dependent effect
same,Activity,Rattus norvegicus [20],Non-Toxic
same,inhibition at 100 µM,[21],70%
same,Activity,Rattus norvegicus [22],Non-Toxic
same,Activity,DU-145 [23],Dose-dependent effect
Cc1ccc2oc(=S)n(Cc3ccccc3F)c2c1,inhibition at 100 µM,DU-145 [1],28%
Cc1ccc(Cn2c(=S)oc3ccc(C)cc32)cc1,inhibition,DU-145 [1],inactive
Cc1ccc2oc(=S)n(Cc3cccc([N+](=O)[O-])c3)c2c1,inhibition at 100 µM,DU-145 [1],24%
Cc1ccc2oc(=S)n(Cc3ccc(Cl)cc3)c2c1,inhibition at 100 µM,DU-145 [1],22%
COc1ccc(Cn2c(=S)oc3ccc(C)cc32)cc1,inhibition at 100 µM,DU-145 [1],36%
S=c1oc2ccc(Cl)cc2n1Cc1ccccc1,inhibition at 100 µM,DU-145 [1],34%
Cc1ccc2oc(=S)n(Cc3ccccc3Cl)c2c1,inhibition,DU-145 [1],inactive
COc1ccccc1Cn1c(=S)oc2ccc(C)cc21,inhibition at 100 µM,DU-145 [1],29%
Cc1ccc2oc(=S)n(Cc3ccc(F)c(O)c3)c2c1,inhibition at 100 µM,DU-145 [1],31%
same,Ki,[2],2 to 5 µM
CC(C)c1ccc2oc(=S)n(Cc3ccccc3)c2c1,inhibition,DU-145 [1],inactive
same,Ki,[2],1 to 3 µM
COc1cccc(Cn2c(=S)oc3ccc(C)cc32)c1,inhibition at 100 µM,DU-145 [1],47%
CC(C)(C)c1ccc2oc(=S)n(Cc3ccccc3)c2c1,inhibition,DU-145 [1],inactive
Cc1ccc2oc(=S)n(Cc3ccccc3[N+](=O)[O-])c2c1,inhibition at 100 µM,DU-145 [1],14%
O=c1oc2ccc(C(F)(F)F)cc2n1Cc1ccc(F)c(O)c1,inhibition,DU-145 [1],inactive
Fc1ccc2oc(=S)n(Cc3ccccc3)c2c1,inhibition at 100 µM,DU-145 [1],31%
FC(F)(F)c1ccc2oc(=S)n(Cc3ccccc3)c2c1,inhibition at 100 µM,DU-145 [1],48%
Cc1ccc2oc(=S)n(Cc3cccc(O)c3)c2c1,inhibition at 100 µM,DU-145 [1],46%
same,Ki,[2],0.1 to 0.6 µM
Cc1ccc2oc(=S)n(Cc3ccc(F)cc3)c2c1,inhibition at 100 µM,DU-145 [1],25%
Cc1ccc2oc(=S)n(Cc3ccccc3O)c2c1,inhibition,DU-145 [1],inactive
COC(=O)CC1CC(c2ccc(O)cc2)=NO1 (configuration not stated),inhibition at 100 µM,DU-145 [1],8%
Cc1ccc2c(c1)oc(=S)n2Cc1ccccc1,inhibition at 100 µM,DU-145 [1],24%
